Screening results: PubChem, several laboratories
NALP1 yeast inh: NALP1 inhibition; S. cerevisiae NALP1/ASC/caspase-1 growth, X-gal OD620, 72 h; inhibition, % at 10 µM; hit rate 0.61% among 280,000; in the data active = inhibition mostly above about 24%, no sharp cut-off; inactive = mostly below about 32%
ALR inh: inhibitors of human sulfhydryl oxidase ALR; P55789; purified ALR, DTT oxidation, H2O2 HRP-luminol luminescence; inhibition, % (test concentration not listed); hit rate 3.8% among 290,000; AID 485317;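 active = mean replicate inhibition above about 79%, with every replicate also reaching it, limit read from the data; inconclusive = only one of the two criteria met; inactive = mean below limit and not every replicate reaching it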
Target sequence (P55789 whole entry, looked up): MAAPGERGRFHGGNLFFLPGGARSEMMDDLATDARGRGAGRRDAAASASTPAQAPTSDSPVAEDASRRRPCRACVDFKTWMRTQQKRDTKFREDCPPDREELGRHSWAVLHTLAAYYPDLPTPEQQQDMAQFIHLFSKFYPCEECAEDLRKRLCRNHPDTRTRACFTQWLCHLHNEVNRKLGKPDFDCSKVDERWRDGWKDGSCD
UCH37 inh: inhibitors of human deubiquitinating enzyme UCH37 | Q9Y5K5 | purified proteasome/UCH37, Ub-AMC cleavage fluorescence | inhibition, % (concentration not given with the values) | hit rate 0.33% among 330,000;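 active = mean inhibition over replicate wells above about 20%, limit read from the data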;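 also: 0% = compound-free wells with enzyme and 100% = wells lacking proteasome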
Target sequence (Q9Y5K5 whole entry, looked up): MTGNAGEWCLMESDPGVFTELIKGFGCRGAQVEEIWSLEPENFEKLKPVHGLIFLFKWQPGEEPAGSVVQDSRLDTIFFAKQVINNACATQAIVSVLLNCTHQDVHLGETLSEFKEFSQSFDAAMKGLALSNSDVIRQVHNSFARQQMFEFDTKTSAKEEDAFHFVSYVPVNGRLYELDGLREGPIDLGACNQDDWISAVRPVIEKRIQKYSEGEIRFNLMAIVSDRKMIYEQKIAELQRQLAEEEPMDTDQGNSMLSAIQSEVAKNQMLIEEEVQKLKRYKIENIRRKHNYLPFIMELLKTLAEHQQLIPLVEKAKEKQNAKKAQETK
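Material: human UCH37 enzyme supplied as purified proteasome complex / Amount: 0.15 nM proteasome as dispensed / Buffer or medium: pH 7.4 Tris-HCl (50 mM) with ovalbumin, ATP-MgCl2, DTT / Times: preincubation 30 min, reaction 25 min, room temperature / Technique: AMC fluorescence from Ub-AMC cleavage, excitation 355 nm, emission 460 nm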
Calb FLC: C. albicans growth modulation with fluconazole; hit rate 0.57% among 300,000; growth inhibition, % (test concentration not listed); C. albicans CaCi-2 + fluconazole, Alamar Blue growth, 48 h;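 active = growth inhibition above about 58% in most replicates, limit read from the data, passing the limit was not always enough; inconclusive = exactly half the replicates above a set limit; inactive = most replicates below a set limit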;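 also: all wells also contain fluconazole at 8 µg/ml as a sub-toxic cotreatment; 0% = median of DMSO wells and 100% = median of geldanamycin control wells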
ATG4B inhibitor: ATG4B (human) cysteine protease inhibition. Q9Y4P1. hit rate 0.51% among 340,000. ATG4B cleavage of LC3-PLA2, NBD-HPC fluorescence, 1 h. inhibition, % at 8.33 µM; in the data active = inhibition above about 40%
NLRP3 yeast inh: blocks the NALP3 inflammasome reconstituted in yeast; inhibition, % at 10 µM; Yeast reconstituted NLRP3/ASC/caspase-1, beta-gal luminescence, 24 h; hit rate 0.39% among 330,000; AID 2825;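 active = inhibition of 50% or more; inactive = inhibition below 50%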;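 also: plate controls were induced DMSO wells for no effect and uninduced yeast grown without galactose for full effect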
Numbers without * were called inactive; ? = inconclusive; / = no result given. Rows were chosen to be rich in hits. Some 4.8% of all compounds tested hit in one or more screens of this group.

SMILES | NALP1 yeast inh | ALR inh | UCH37 inh | Calb FLC | ATG4B inhibitor | NLRP3 yeast inh
CC(=NNc1ccc(Cl)c(C(=O)O)c1)c1cccc2ccccc12 | / | / | 7.3 | / | / | /
S=c1[nH]nc(-c2ccco2)n1/N=C/C=C/c1ccccc1 | -3.9 | 98.3* | / | -3.7 | -4.6 | 1.2
O=c1cc(CNCCCO)c2ccccc2[nH]1 | 26.4* | -6.0 | -0.5 | -3.7 | 8.8 | 3.6
COC(=O)CSc1nc(-c2ccccc2)cc(-c2ccco2)c1C#N | -7.1 | 94.8* | -16.5 | 5.1 | -8.5 | 16.0
O=C(COc1ccccc1)Nc1nnc(-c2ccccc2)o1 | 3.5 | 92.7* | 3.3 | -6.7 | 10.3 | -1.6
C=CCSc1nnc(-c2ccccc2N=Cc2c(C)[nH]n(-c3ccccc3)c2=O)c(=O)[nH]1 | 31.3 | 97.3* | 7.8 | -10.2 | -3.2 | 13.6
Cc1ccc(-c2csc3n[nH]c(=S)n23)cc1 | -11.7 | 97.8* | 0.9 | 12.3 | -9.7 | 11.7
COc1cc(/C=C2/C(=O)N(c3ccc(C)c(C)c3)N=C2C)cc([N+](=O)[O-])c1O | -7.3 | 44.8 | 7.6 | 11.2 | 4.6 | -41.3
CN(C)CC(O)COc1cc2ccccc2cc1C(=O)N1CCCCC1 (configuration not stated) | 16.2 | -24.9 | 0.9 | 102.7* | -0.2 | 2.0
COc1ccc(OC)c(C=NNC(=O)CSc2nnc(C)n2-c2ccccc2)c1 | / | / | -33.8 | / | / | /
CN1CCN(C(=O)c2cnn(-c3ccccc3)c2NC(=O)c2ccccc2)CC1 | 1.1 | -1.7 | 1.3 | 93.7* | -8.8 | 14.2
O=C1C2C3C=CC(C4CC34)C2C(=O)N1N=Cc1ccc(-c2ccc([N+](=O)[O-])cc2)o1 (configuration not stated) | / | / | 1.7 | / | / | /
O=C(NCCN1CCN(c2ccccc2)CC1)C1CCCN(S(=O)(=O)c2cnc[nH]2)C1 (configuration not stated) | -28.6 | 97.1* | 2.0 | 8.1 | -2.4 | 2.6
Cc1ccc(NC2=CC(=O)CC(c3ccco3)C2)c(N)c1 (configuration not stated) | 18.6 | 97.9* | -0.3 | ? | 15.1 | 26.0
COc1cc(/C=C/C(=O)CC(=O)/C=C/c2ccc(O)c(OC)c2)ccc1O | -4.4 | 34.9 | -2.1 | / | 49.3* | /
CC(C)Nc1ccc(C(CC(N)=O)NC(=O)Cc2ccc(Br)cc2)cc1[N+](=O)[O-] (configuration not stated) | / | -1.3 | -1.1 | -3.5 | -13.4 | 0.2
CCc1c(O)nc(SCC(=O)N2CCOCC2)n(-c2ccccc2)c1=O | 1.3 | 96.1* | 2.2 | -23.7 | 2.6 | -8.3
CCOc1ccc(-n2c(Cc3cc(=O)[nH]c(=O)[nH]3)nnc2SC(C)C(=O)OC)cc1 (configuration not stated) | -16.6 | 92.5* | 3.7 | -1.6 | / | 0.8
O=C(CNC(=O)c1cccs1)NN=Cc1cccc(Br)c1 | / | / | 2.2 | / | / | /
COc1ccc(-c2n[nH]c(=S)n2N=C/C=C/c2ccccc2OC)cc1 | / | / | 4.1 | / | / | /
O=C1NN(c2cccc(Br)c2)C(=O)/C1=C\c1ccccc1 | 2.7 | 89.0* | 3.4 | -10.5 | 4.0 | 20.8
COC(=O)CSC1=C(C#N)C(=O)NC(c2ccccc2)S1 (configuration not stated) | 45.8 | / | 17.6 | -1.0 | 4.3 | 11.9
COc1ccc(C=NNC(=O)CCN2CCCCC2c2cccnc2)cc1Cn1cc([N+](=O)[O-])cn1 (configuration not stated) | / | / | 1.8 | / | / | /
Cc1ccc(NC(=O)CCC(=O)NN=Cc2coc3ccccc3c2=O)cc1 | / | / | -4.5 | / | / | /
CCOC(=O)Cn1nnnc1CN1CCN(c2ccc(OC)cc2)CC1 | 7.4 | 91.7* | 0.3 | -8.4 | -1.4 | 6.0
SMILES | NALP1 yeast inh | ALR inh | UCH37 inh | Calb FLC | ATG4B inhibitor | NLRP3 yeast inh
COC(=O)c1ccc(C=NNC(=O)C2CC(=O)N(c3ccc(OC)cc3)C2)cc1 (configuration not stated) | / | / | 1.9 | / | / | /
S=c1[nH]nc(-c2ccccn2)n1N=Cc1cccs1 | / | / | 5.1 | / | / | /
CCCC(=O)n1nc(-c2cccnc2)nc1NCc1ccc(OC)cc1 | -4.4 | / | -0.5 | 3.0 | -5.8 | /
O=S(=O)(Nc1nc2ccccc2s1)c1ccc(Br)s1 | 24.4 | 2.0 | 3.2 | 89.0* | 4.5 | -7.1
CC(=O)NCCCc1c[nH]c2ccc(Cl)cc12 | 6.3 | 98.4* | 3.6 | 8.8 | 0.3 | 4.6
CN(C)c1ccc(-c2n(C)c3ccccc3[n+]2C)cc1 | -3.0 | -7.8 | 1.0 | 101.7* | 10.3 | 13.7
COc1ccc(/C=C/C(=O)c2ccoc2)cc1 | 0.5 | 6.3 | 2.1 | -8.0 | -2.4 | 13.9
O=C(O)c1ccc(/C=C/C(=O)c2ccc3c(c2)OCCCO3)cc1 | 10.6 | 97.2* | / | 17.8 | -4.0 | 16.6
Clc1ccc(C=NNc2ncnc3ccccc23)cc1Cl | / | / | 4.6 | / | / | /
